The record followed here is ChEMBL document CHEMBL1641497, “A potent and selective indole N-type calcium channel (Ca(v)2.2) blocker for the treatment of pain” (Bioorg Med Chem Lett, 2011).

Bounds are passed on as bounds.

Series [1] is described as follows: Oral bioavailability in rat at 3 mg/kg. In kind it is ADME, organism-based. As to conditions: in vivo. The essentials:
(§1)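 Rat PK with 1.0 mg/kg IV and 3.0 mg/kg PO doses, based on plasma analysis. Parameters: Cmax, dose-normalized AUC (μM h kg/mg), plasma clearance (mL/min/kg), Vdss (L/kg), T1/2 (h) and oral bioavailability (%).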

The target in series [2] is Cav1.2 (voltage-dependent L-type calcium channel subunit alpha-1C) (Homo sapiens, UniProt Q13936). Description: Blockade of Cav1.2 channel at 10 uM by fluorescent calcium-influx assay. In outline: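 Cav1.2 (L-type) channel block measured with a fluorescent calcium-influx FLIPR assay. Results are reported as % inhibition at 10 μM test concentration.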
Cav1.2 (voltage-dependent L-type calcium channel subunit alpha-1C), sequence (Q13936 whole entry): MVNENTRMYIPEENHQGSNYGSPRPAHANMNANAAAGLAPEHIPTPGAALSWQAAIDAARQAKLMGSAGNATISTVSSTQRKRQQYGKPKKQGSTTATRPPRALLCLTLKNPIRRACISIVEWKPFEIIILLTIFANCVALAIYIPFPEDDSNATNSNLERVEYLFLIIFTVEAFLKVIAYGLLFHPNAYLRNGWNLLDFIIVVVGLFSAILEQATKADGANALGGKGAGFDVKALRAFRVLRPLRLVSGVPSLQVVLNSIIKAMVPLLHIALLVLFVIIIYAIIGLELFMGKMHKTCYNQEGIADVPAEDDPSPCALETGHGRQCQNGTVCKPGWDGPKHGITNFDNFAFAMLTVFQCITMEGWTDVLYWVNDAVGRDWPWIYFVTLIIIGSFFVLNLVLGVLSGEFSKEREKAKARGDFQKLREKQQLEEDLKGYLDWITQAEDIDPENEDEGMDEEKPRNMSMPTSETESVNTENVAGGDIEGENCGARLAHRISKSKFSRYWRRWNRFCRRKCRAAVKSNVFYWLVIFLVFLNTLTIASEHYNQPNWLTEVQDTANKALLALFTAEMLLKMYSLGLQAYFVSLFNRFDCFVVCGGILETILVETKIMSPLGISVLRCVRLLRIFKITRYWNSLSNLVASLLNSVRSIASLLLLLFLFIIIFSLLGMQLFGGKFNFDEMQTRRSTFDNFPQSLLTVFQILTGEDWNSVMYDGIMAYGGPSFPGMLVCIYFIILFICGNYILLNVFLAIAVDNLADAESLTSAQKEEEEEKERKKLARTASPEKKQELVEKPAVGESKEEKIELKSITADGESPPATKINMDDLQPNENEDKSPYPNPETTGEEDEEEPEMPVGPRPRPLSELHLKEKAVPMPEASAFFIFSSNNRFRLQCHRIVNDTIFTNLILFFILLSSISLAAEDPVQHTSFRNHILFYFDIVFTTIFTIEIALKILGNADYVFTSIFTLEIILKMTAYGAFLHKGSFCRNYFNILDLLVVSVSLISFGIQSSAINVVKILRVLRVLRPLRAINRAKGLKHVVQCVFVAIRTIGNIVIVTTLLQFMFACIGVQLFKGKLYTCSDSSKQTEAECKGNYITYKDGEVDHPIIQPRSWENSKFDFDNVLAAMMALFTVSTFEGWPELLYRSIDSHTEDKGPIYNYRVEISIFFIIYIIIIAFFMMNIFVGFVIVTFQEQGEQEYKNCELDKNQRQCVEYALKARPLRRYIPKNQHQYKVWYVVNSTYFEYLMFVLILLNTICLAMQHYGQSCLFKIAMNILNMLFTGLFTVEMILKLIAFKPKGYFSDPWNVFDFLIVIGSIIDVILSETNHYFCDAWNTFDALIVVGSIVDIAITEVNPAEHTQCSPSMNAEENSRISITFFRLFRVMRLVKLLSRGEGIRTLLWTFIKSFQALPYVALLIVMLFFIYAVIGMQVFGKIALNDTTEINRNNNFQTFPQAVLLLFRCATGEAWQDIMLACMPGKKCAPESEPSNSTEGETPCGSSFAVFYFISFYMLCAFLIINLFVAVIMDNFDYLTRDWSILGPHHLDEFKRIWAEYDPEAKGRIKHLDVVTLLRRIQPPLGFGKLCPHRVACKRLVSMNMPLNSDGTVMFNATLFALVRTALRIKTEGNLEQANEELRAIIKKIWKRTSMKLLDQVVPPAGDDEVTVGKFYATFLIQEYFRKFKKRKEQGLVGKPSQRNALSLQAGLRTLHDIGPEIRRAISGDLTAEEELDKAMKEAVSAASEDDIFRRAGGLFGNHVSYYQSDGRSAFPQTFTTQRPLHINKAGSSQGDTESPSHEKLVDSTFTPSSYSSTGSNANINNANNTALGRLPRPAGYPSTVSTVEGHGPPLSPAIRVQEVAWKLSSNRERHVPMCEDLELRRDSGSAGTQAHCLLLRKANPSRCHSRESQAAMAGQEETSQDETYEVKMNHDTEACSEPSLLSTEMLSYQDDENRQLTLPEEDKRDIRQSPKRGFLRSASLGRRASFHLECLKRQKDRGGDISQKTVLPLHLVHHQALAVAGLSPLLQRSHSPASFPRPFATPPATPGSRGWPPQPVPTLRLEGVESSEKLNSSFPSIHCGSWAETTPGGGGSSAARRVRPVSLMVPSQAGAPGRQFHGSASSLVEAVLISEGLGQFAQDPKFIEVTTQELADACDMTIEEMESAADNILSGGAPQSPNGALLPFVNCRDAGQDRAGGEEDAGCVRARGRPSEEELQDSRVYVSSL
The target in series [3] is T1, Nuclear receptor subfamily 1 group I member 2 (Homo sapiens, UniProt O75469).
T1 sequence (O75469 whole entry): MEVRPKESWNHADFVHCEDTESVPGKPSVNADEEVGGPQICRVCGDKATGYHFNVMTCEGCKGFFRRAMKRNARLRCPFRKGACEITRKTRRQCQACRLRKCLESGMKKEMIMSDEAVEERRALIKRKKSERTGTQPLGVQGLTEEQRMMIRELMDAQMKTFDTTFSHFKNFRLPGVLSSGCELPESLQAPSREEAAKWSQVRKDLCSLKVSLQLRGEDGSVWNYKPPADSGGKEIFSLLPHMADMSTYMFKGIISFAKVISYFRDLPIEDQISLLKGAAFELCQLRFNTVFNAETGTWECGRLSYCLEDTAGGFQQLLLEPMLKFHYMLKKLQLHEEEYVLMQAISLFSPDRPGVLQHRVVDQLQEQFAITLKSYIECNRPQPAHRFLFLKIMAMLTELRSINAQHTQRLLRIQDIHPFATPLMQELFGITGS
The series is described as follows: Activity at PXR by induction assay.

A short description of series [4]: Metabolic stability in human liver microsomes assessed as compound remaining after 60 mins. It is filed as ADME, Microsome. The conditions noted are these: read-out: Stability. The essentials: (§2)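 Compounds incubated with human or rat liver microsomes for 60 min. Read-out is the percent of parent compound remaining.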
(In general: Liver microsomes are vesicles of endoplasmic reticulum, rich in cytochrome P450 enzymes.)

Series [5] in a line: Metabolic stability in rat liver microsomes assessed as compound remaining after 60 mins. In kind it is ADME, Microsome. As to conditions: read-out: Stability. The essentials: as §2
The test system of another series is Rattus norvegicus. Description: Dose normalized AUC in rat at 1 mg/kg, iv and 3 mg/kg, po. The conditions noted are these: in vivo. It is filed as ADME, organism-based. In outline:
as §1

A short description of series [6]: Plasma clearance in rat at 1 mg/kg, iv and 3 mg/kg, po. In kind it is ADME, organism-based. The essentials: as §1
The nature of series [7]: Half life in rat at 1 mg/kg, iv and 3 mg/kg, po. The conditions noted are these: in vivo. In kind it is ADME, organism-based. In outline:
as §1

The target in series [8] is Voltage-dependent N-type calcium channel subunit alpha-1B (Homo sapiens, UniProt Q00975). Description: Blockade of Cav2.2 channel by fluorescent calcium-influx assay. In outline:
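[…] Cav2.2 channel block measured in vitro with a fluorescent calcium-influx (FLIPR) assay. Results are reported as % inhibition at 10 μM, with an IC50 (μM) for selected compounds.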

For series [9], the target named is Nav1.5 (sodium channel protein type 5 subunit alpha) (Homo sapiens, UniProt Q14524). Description: Blockade of Nav1.5 channel at 10 uM by fluorescent […] assay.
Nav1.5 (sodium channel protein type 5 subunit alpha), sequence (Q14524 whole entry): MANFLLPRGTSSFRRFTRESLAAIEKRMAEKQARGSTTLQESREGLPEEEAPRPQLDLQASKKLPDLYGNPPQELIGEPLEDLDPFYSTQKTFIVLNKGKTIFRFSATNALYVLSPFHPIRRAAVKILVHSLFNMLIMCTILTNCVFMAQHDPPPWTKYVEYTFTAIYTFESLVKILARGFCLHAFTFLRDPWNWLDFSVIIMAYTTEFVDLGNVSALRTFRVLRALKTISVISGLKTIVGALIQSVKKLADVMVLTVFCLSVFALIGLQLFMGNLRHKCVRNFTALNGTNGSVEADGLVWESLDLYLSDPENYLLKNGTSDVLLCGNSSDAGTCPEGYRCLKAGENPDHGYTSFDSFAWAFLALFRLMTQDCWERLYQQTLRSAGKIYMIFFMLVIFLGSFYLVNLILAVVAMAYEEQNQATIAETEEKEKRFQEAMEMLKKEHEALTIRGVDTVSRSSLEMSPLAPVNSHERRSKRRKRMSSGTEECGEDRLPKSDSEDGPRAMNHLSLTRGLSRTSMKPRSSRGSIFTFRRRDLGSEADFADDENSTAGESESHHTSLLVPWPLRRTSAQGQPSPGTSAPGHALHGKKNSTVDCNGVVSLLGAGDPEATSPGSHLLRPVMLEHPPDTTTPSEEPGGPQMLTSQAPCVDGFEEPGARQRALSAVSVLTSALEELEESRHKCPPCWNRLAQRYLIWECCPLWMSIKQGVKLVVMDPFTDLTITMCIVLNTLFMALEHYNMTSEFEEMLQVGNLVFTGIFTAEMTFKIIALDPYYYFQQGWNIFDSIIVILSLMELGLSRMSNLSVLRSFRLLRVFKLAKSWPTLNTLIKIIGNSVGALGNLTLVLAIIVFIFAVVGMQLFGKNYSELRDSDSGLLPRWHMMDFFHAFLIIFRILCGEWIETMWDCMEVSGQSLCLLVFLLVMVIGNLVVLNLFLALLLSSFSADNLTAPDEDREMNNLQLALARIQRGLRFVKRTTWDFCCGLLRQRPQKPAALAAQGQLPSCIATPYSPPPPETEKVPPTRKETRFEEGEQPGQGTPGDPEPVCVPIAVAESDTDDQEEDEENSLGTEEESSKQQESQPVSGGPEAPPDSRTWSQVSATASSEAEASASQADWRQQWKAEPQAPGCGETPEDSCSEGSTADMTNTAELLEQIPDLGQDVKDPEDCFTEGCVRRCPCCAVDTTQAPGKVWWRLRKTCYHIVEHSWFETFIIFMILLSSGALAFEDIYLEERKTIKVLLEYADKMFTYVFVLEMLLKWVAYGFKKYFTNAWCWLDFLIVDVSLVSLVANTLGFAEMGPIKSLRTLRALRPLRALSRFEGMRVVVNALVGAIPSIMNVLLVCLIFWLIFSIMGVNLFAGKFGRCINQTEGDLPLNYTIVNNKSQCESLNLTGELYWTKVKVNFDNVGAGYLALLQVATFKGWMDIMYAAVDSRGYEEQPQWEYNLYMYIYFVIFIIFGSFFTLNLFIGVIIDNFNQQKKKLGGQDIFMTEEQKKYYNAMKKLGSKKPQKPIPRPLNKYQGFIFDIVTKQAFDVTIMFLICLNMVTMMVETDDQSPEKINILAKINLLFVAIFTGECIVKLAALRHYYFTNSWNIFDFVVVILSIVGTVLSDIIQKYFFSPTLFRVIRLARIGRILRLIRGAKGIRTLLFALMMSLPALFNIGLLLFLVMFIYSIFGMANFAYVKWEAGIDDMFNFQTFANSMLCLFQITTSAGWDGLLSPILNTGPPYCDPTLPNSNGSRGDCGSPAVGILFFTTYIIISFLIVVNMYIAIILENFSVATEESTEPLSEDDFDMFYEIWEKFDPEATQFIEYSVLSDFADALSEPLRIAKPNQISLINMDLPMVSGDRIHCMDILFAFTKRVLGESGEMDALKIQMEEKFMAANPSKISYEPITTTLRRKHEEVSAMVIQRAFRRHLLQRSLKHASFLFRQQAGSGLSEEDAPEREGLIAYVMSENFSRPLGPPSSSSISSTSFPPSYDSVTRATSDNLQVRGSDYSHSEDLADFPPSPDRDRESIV

`CC(C)(C)NC(=O)Cn1c(-c2cccc(OC(F)(F)F)c2)cc2cc(C(C)(C)C(=O)NC(C)(C)C)ccc21` yielded a bioavailability in [1] of 26%. Further, the inhibition at 10 µM in series [2] is 93%. Further, the EC50 in [3] was greater than 30000 nM. Further, the remaining at 1 h in series [4] amounted to 0.82%; in series [5], 22%. For the same compound, in the series with Rattus norvegicus, the AUC turned out to be 0.83 µM·kg·h/mg. Also, the clearance in series [6] was 11 mL/min/kg. Also, the half-life in series [7] is 2.27 h.

As for `CCCN[C@@H](C)c1c(-c2cc(C)cc(C)c2)[nH]c2ccc(C(C)(C)C(=O)N3C4CCC3CC4)cc12`, the IC50 in series [8] was 880 nM. Further, the inhibition at 10 µM amounted to 62% in series [2] and 44% in series [9].

In the case of `CCOC(=O)C(C)(C)c1ccc2c(c1)c([C@H](C)CO)c(-c1cc(C)cc(C)c1)n2C(=O)OC(C)(C)C`, the IC50 in [8] worked out at 600 nM. In addition, the inhibition at 10 µM turned out to be 40% in series [2] and 25% in [9].

Usually bioavailability stands for dose-corrected exposure relative to a reference, in per cent. Higher therefore signals good availability. Broadly, the inhibition is the percentage by which the read-out fell short of the control. For orientation: EC50 means the concentration needed to bring the measured effect to its halfway point. Lower therefore signals an effect from little substance. Usually half-life stands for the time in which the quantity being followed falls by half. The term IC50 denotes the concentration needed to halve the response being measured.
